What all share (format): functional
The test system of one assay is Mycobacterium kansasii. The assay can be described thus: Antimycobacterial activity against Mycobacterium kansasii DSM 44162 after 7 days. Conditions: DSM 44162, 168 h. A digest of the protocol:
(§1)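 MIC by broth microdilution in Middlebrook 7H9 with ADC enrichment. Compounds were dissolved in DMSO. Inoculum: colonies in sterile water adjusted to 0.5 McFarland, then diluted 1:1000 in sterile water. Drug-free, sterility and medium+DMSO controls were included. Wells were read visually after static incubation in the dark.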

The next assay concerns Mycobacterium marinum. Put plainly: Antimycobacterial activity against Mycobacterium marinum CAMP 5644 after 21 days. Conditions: CAMP 5644, 504 h. An outline of the steps: as §1
For assay [1], the system named is Mycolicibacterium smegmatis. Put plainly: Antimycobacterial activity against Mycobacterium smegmatis ATCC 700084 after 3 days. The note with it: ATCC 700084, 72 h. An outline of the steps: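 Middlebrook 7H9 plus ADC broth microdilution MIC, with compounds in DMSO. Colonies were suspended in sterile water to 0.5 McFarland, then diluted 1:1000 in sterile water. Drug-free, sterility and DMSO controls were included. The visual read followed 3 days of static aerobic incubation at 37 °C in darkness.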

The next assay relates to Pasteurella multocida. The assay can be described thus: Antimicrobial activity against Pasteurella multocida clinical isolate after 24 hrs by broth microdilution method. An outline of the steps:
(§2)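 Broth microdilution MIC in Mueller–Hinton broth, per modified NCCLS guidelines. Strains were grown on nutrient agar with 5% ovine blood. Colonies were suspended in PBS (pH 7.2–7.3), adjusted to 0.5 McFarland, then diluted 1:20 in MH broth. Compounds were in DMSO, ≤2.5% final. Drug-free, sterility and DMSO controls were included.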

The next assay relates to Clostridium perfringens. The assay can be described thus: Antimicrobial activity against Clostridium perfringens CNCTC 5770 after 24 hrs by broth microdilution method. Conditions: CNCTC 5770, 24 h. A digest of the protocol:
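Colonies grown on blood agar (nutrient agar, 5% ovine blood) were suspended in PBS pH 7.2–7.3, set to 0.5 McFarland, and diluted 1:20 in MH broth for the final inoculum. Compounds were in DMSO (≤2.5% final), tested by NCCLS-modified microdilution with drug-free, sterility and DMSO controls.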

Assay [2] has as its system Staphylococcus aureus. Put plainly: Antimicrobial activity against methicillin-resistant Staphylococcus aureus 3202 after 24 hrs by broth microdilution method. Conditions: Staphylococcus aureus, 3202, 24 h. A digest of the protocol:
(§3)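 Colonies grown on nutrient agar with 5% ovine blood were suspended in PBS (pH 7.2–7.3), adjusted to 0.5 McFarland, and diluted 1:20 in Mueller–Hinton broth. Compounds were dissolved in DMSO (final ≤2.5%) and tested by NCCLS-modified broth microdilution with drug-free, sterility and broth+DMSO controls.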

Assay [3] has as its system Staphylococcus aureus. The assay can be described thus: Antimicrobial activity against methicillin-resistant Staphylococcus aureus 630 after 24 hrs by broth microdilution method. Conditions: Staphylococcus aureus, 630, 24 h. A digest of the protocol:
as §3

Assay [4] relates to Staphylococcus aureus. The assay can be described thus: Antimicrobial activity against methicillin-resistant Staphylococcus aureus 63718 after 24 hrs by broth microdilution method. The note with it: Staphylococcus aureus, 63718, 24 h. An outline of the steps:
as §3

For a further assay, the system named is Bacillus cereus. Put plainly: Antimicrobial activity against Bacillus cereus ATCC 14579 after 24 hrs by broth microdilution method. The note with it: ATCC 14579, 24 h. A digest of the protocol:
as §2

The test system of assay [5] is Staphylococcus aureus. The assay can be described thus: Antimicrobial activity against Staphylococcus aureus ATCC 29213 after 24 hrs by broth microdilution method. Conditions: ATCC 29213, 24 h. An outline of the steps: as §2

In brackets after ≈: the same amount, converted by molar mass.

For `O=C(Nc1ccccc1)c1cc(Cl)ccc1O`, the MIC in the assay on Mycobacterium kansasii is 16.1 µM (≈ 4 µg/mL); in the assay on Mycobacterium marinum, 64.6 µM (≈ 16 µg/mL); in assay [1], 64.6 µM (≈ 16 µg/mL); in the assay with Pasteurella multocida, 1.01 µM (≈ 0.25 µg/mL); against Clostridium perfringens, more than 1030 µM; against Staphylococcus aureus [2], 16.1 µM (≈ 4 µg/mL). Moreover, the minimal inhibitory concentration (MIC) with Staphylococcus aureus [3] worked out at 16.1 µM (≈ 4 µg/mL); with Staphylococcus aureus [4] it was 32.3 µM (≈ 8 µg/mL); in the assay on Bacillus cereus, 32.3 µM (≈ 8 µg/mL); against Staphylococcus aureus [5], 16.1 µM (≈ 4 µg/mL).
On to `O=C(Nc1ccc(Cl)cc1)c1cc(Cl)ccc1O`, for which the MIC in the assay on Mycobacterium kansasii came to 7.08 µM (≈ 2 µg/mL); in the assay on Mycobacterium marinum, 7.08 µM (≈ 2 µg/mL); in assay [1], 28.4 µM (≈ 8 µg/mL); in the assay with Pasteurella multocida it was 3.54 µM (≈ 0.999 µg/mL); with Clostridium perfringens, 14.2 µM (≈ 4 µg/mL); against Staphylococcus aureus [2], 56.7 µM (≈ 16 µg/mL). Also, the MIC against Staphylococcus aureus [3] was 28.4 µM (≈ 8 µg/mL); in the assay on Staphylococcus aureus [4] it was 56.7 µM (≈ 16 µg/mL); in the assay with Bacillus cereus it was 14.2 µM (≈ 4 µg/mL); against Staphylococcus aureus [5], 28.4 µM (≈ 8 µg/mL).
As to `Cc1ccc(NC(=O)c2cc(Cl)ccc2O)cc1`, the MIC was 30.6 µM (≈ 8 µg/mL) against Mycobacterium kansasii; 61.1 µM (≈ 16 µg/mL) against Mycobacterium marinum; more than 978 µM in assay [1]; 1.91 µM (≈ 0.5 µg/mL) in the assay on Pasteurella multocida; more than 978 µM with Clostridium perfringens; more than 978 µM with Staphylococcus aureus [2]. Moreover, the minimum inhibitory concentration (MIC) in the assay on Staphylococcus aureus [3] was more than 978 µM; in the assay on Staphylococcus aureus [4], more than 978 µM; in the assay with Bacillus cereus, 30.6 µM (≈ 8 µg/mL); against Staphylococcus aureus [5], more than 978 µM.
